Test results reported in PMC10339699 (Clinical and Translational Science, 2023).
≈ marks a conversion by molar mass, not a printed value. Read-outs that look alike come from different tables or passages of the source.

Assays:
[1] = Part 1: plasma PK of rilzabrutinib after single oral 400 mg tablet; type: in vivo, human
[2] = Part 1: plasma PK of [14C]‐rilzabrutinib after i.v. microtracer dose; type: in vivo; conditions: male, human, iv, 100 ug
[3] = Part 1: absolute oral bioavailability; type: in vivo; conditions: male, human, plasma, 400 mg
Summary of the method: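 Healthy subjects (n = 8) fasted overnight 10 h, then took a 400 mg oral tablet with 240 mL water. At 120 min, ~100 μg [14C]-labelled microtracer (~1 μCi) was given as an ~2-min i.v. push. K2 EDTA plasma was analysed by acetonitrile precipitation and LC-MS/MS (0.100–100 ng/mL). Noncompartmental AUC used linear-up/log-down. F was the GLSM oral/i.v. ratio with 90% CI, from a model with formulation fixed and subject random.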

[4] = type: in vivo, human
[5] = Part 2: total radioactivity PK in plasma and whole blood; type: in vivo, human; conditions: part 2, plasma total radioactivity
[6] = type: in vivo, human; remark: listed apart in the source
[7] = Part 2: urinary excretion of unchanged rilzabrutinib; type: in vivo, human
[8] = Safety and tolerability; type: in vivo, human
[9] = pH‐dependent solubility; type: physicochemical
[10] = tested on: gut flora; assay: Gut flora metabolism in vitro; type: in vitro ADME; conditions: in vitro studies (unpublished data)
[11] = previous bioavailability study; ref PRN1008‐006, unpublished data; cited from earlier work
[12] = tested on: BTK; conditions: within 4 h of dosing, multiple dosing; cited from earlier work
[13] = male, human, plasma, po, 400 mg
[14] = part 1, oral 400 mg tablet (test), mixed‐effect model
[15] = part 1, single oral 400 mg tablet, dose normalized, geometric mean (CV)
[16] = bile collection subjects, through the last collection interval
[17] = non‐bile collection subjects, through the last collection interval

## CC(C)(/C=C(\C#N)C(=O)N1CCC[C@@H](n2nc(-c3ccc(Oc4ccccc4)cc3F)c3c(N)ncnc32)C1)N1CCN(C2COC2)CC1 [rilzabrutinib]
[1]; 400 mg tablet (part 1) versus 300 mg solution (part 2)
  Delay in T max for tablet formulation as compared to liquid formulation: 1 h
[1]; [13]
  AUC(0-inf): 336 ng·h/mL
  AUC(0-t): 334 ng·h/mL
  Cmax: 108 ng/mL
  Tmax: 2.03 h
[1]; [14]
  DN AUC0–inf, GLSM: 0.839 ng·h/mL/mg
  DN AUC0–last, GLSM: 0.835 ng·h/mL/mg
[1]; [15]
  DN AUC0–inf: 0.839 (62.2) [n = 8] h ng/mL/mg
  DN AUC0–last: 0.835 (62.7) [n = 8] h ng/mL/mg
[2]
  Vd: 149 L
  clearance: 968 mL/min
[3]
  bioavailability: < 5%
[4]; male, human, plasma, po, 300 mg
  half-life: 2.45 h
[4]; part 2, single oral 300 mg solution, geometric mean (CV)
  CL/F: 904 L/h
[5]
  Circulating metabolite identified: thiocyanate
[6]; bile collection subjects
  Administered radioactivity recovered in the first 192 h postdose: 87.1%
[6]; bile collection subjects, 3-8 h postdose
  Administered radioactivity recovered in bile, average: 6.29%
[6]; [16]
  Administered radioactivity recovered in feces, average: 72.7%
  Administered radioactivity recovered in urine, average: 5.42%
[6]; non‐bile collection subjects
  Administered radioactivity recovered within the first 168 h of dosing: 92.1%
[6]; [17]
  Administered radioactivity recovered in feces, mean: 87.0%
  Administered radioactivity recovered in urine, mean: 5.25%
[7]; male, human, urine and plasma, po, 300 mg
  CL renal: 4.05 mL/min
[7]; unchanged rilzabrutinib in urine, 0–312 h, 300 mg oral, geometric mean (CV)
  f eu (percentage of dose excreted in urine as unchanged drug): 3.02%
[8]; both parts of the study
  Clinical laboratory evaluations, vital signs, 12‐lead electrocardiogram, physical examinations: no clinically significant findings
[8]; both parts of the study, healthy male subjects
  Tolerability: well‐tolerated
[8]; either part of the study
  Deaths, serious adverse events, or TEAEs leading to discontinuation: No deaths, serious adverse events, or treatment emergent adverse events (TEAEs) leading to discontinuation
[8]; entire study, except for one moderate TEAE (viral infection) not treatment related
  Severity of TEAEs: mild
[8]; part 1
  Total number of TEAEs: three
[8]; part 2
  Total number of TEAEs: 13
[8]; part 2, six of 10 subjects
  Subjects who reported TEAEs: 60%
[9]
  solubility: 40 µg/mL (≈ 60.1 µM)
[9]; aqueous buffer
  solubility: > 120000 µg/mL
[10]
  Gut flora metabolism: high gut flora metabolism
[11]
  PK exposure after 300 mg oral solution and 400 mg tablet formulation: comparable
[12]
  BTK occupancy: greater than 90%
